Results as given in PMC2943143 (Biochemical pharmacology, 2010).
Entries after “also recorded” stand apart in the source; their conditions may differ.

Columns and labels:
[1] = target: Klenow fragment of E. coli pol I (Escherichia coli, UniProt P00582); experiment: Pol assay, Klenow fragment of E. coli pol I; assay type: biochemical; conditions: supplemental Fig. S1A
In short: (§1)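 Test compound was dissolved in DMSO and sonicated 30 s. It was preincubated with enzyme (0.05 unit final) in 50 mM Tris-HCl pH 7.5, 1 mM DTT, 50% glycerol and 0.1 mM EDTA at 0 °C for 10 min. This was added to each enzyme's standard reaction mix with poly(dA)/oligo(dT)18 (A/T = 2/1) template-primer and dTTP substrate, then incubated at 37 °C for 60 min. Activity is given as % of inhibitor-free control.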

calf pol α = target: T1, calf pol α (Bos taurus, UniProt A0AAA9TD94); experiment: Pol assay, calf pol α; assay type: biochemical; conditions: for Ki: pol α, Dixon plot
T1 sequence (A0AAA9TD94 1-1441): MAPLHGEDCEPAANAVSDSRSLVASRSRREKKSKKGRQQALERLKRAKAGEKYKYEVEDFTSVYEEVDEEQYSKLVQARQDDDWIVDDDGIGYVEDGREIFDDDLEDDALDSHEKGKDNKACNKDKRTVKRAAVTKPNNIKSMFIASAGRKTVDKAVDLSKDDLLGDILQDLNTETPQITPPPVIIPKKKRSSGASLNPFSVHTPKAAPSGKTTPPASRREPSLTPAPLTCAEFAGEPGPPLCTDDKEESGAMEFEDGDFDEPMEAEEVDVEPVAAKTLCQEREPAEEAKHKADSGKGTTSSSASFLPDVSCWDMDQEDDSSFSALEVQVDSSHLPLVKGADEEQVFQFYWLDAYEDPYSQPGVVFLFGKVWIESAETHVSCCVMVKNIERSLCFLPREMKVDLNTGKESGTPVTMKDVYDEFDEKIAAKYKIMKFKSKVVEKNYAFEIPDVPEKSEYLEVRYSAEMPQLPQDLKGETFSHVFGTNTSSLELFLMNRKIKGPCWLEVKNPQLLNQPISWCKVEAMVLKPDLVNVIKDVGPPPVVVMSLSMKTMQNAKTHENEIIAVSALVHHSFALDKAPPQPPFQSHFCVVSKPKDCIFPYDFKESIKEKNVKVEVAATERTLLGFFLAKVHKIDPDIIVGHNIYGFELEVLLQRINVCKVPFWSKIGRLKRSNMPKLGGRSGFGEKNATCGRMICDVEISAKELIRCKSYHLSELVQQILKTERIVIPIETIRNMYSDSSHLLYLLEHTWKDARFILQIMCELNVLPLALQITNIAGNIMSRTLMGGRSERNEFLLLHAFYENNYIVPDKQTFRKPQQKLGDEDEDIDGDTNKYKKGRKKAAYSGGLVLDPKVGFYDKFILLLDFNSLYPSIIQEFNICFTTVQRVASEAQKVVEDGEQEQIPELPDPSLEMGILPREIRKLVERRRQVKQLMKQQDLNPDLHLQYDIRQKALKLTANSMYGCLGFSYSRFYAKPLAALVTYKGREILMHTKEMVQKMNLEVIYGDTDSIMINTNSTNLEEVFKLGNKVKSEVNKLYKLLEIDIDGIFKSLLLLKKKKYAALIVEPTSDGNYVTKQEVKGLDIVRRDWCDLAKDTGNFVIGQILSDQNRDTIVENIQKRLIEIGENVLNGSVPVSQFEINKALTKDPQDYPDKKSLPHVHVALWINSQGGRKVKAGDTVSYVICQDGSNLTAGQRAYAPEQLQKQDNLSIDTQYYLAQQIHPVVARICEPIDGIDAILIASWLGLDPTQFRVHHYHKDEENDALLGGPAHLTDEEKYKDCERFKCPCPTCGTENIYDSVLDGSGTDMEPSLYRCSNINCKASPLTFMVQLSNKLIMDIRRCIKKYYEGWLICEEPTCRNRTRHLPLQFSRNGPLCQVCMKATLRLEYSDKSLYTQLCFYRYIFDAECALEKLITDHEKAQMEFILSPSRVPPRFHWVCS
In short: as §1

rat pol β = rat pol β (Rattus norvegicus, UniProt P06766); experiment: Pol assay, rat pol β; assay type: biochemical; conditions: for Ki: pol β, Dixon plot
In short: as §1

mouse pol ι = mouse pol ι (Mus musculus, UniProt Q6R3M4); experiment: Pol assay, mouse pol ι; assay type: biochemical
mouse pol ι, sequence (Q6R3M4 whole entry): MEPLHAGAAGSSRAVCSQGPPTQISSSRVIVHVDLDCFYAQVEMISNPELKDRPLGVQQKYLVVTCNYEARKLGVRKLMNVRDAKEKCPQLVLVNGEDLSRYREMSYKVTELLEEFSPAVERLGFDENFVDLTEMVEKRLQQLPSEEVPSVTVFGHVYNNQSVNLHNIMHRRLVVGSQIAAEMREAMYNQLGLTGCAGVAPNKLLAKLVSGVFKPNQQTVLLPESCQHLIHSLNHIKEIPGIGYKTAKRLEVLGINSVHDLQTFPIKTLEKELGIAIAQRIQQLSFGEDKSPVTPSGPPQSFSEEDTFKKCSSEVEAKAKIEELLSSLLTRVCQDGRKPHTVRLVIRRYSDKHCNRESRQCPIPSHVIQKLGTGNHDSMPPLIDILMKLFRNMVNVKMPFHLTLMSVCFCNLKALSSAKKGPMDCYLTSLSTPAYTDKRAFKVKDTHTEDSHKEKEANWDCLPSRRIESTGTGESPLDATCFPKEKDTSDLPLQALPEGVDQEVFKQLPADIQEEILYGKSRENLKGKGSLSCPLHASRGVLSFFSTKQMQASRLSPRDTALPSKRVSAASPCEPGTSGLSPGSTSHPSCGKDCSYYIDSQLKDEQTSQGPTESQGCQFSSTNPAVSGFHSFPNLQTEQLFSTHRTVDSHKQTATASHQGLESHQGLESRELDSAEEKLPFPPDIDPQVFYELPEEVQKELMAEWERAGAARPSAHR
In short: as §1

Neutral endopeptidase = conditions: read-out: IC50, Neutral endopeptidase; cited from earlier work
[2] = unchanged at 30, 60 and 90 nM PGG

Klenow fragment of E. coli pol I, sequence (P00582 324-928): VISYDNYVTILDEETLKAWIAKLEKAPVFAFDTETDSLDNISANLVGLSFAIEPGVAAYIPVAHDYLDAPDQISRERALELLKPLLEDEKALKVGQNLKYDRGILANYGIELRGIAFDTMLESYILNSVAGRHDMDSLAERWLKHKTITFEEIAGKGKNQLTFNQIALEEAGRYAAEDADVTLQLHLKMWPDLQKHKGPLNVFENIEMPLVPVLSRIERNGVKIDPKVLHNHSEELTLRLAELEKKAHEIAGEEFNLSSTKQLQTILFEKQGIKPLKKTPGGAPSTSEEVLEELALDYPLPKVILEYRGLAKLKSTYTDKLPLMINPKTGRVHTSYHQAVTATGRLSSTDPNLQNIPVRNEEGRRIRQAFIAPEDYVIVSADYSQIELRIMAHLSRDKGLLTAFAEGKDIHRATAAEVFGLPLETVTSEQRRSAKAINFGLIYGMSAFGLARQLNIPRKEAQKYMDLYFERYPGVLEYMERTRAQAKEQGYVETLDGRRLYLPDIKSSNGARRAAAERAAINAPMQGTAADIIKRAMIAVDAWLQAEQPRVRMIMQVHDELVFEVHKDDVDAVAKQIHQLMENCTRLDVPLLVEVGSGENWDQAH

With O=C(OC[C@H]1O[C@@H](OC(=O)c2cc(O)c(O)c(O)c2)[C@H](OC(=O)c2cc(O)c(O)c(O)c2)[C@@H](OC(=O)c2cc(O)c(O)c(O)c2)[C@@H]1OC(=O)c1cc(O)c(O)c(O)c1)c1cc(O)c(O)c(O)c1 [PGG, 1,2,3,4,6-penta-O-galloyl-β-D-glucose] the “effect on Klenow fragment of E. coli pol I activity” value [1] was “not influenced”, the “apparent Vmax of pol α, DNA template-primer, decreased to” value (from here on “apparent Vmax of pol α … decreased to”) (calf pol α; 5 nM PGG) was 32.2% and the “apparent Vmax of pol α … decreased to” value (calf pol α; 10 nM PGG) was 18.9%. The “apparent Vmax of pol α … decreased to” value (calf pol α; 15 nM PGG) was 13.6%, the “apparent Vmax of pol α for the dNTP substrate” value (calf pol α; 15 nM PGG (29.2 without PGG)) was 3.77 pmol/h and the “effect on pol α activity” value (calf pol α; 100 and 1,000 nM PGG, Fig. 1C) was “significantly inhibit”. The IC50 (calf pol α; IC50, pol α, poly(dA)/oligo(dT)18 and dTTP, 0.05 unit enzyme) was 13 nM, the Ki (calf pol α; for the DNA template-primer) was 2.5 nM and the Ki (calf pol α; for the dNTP substrate) was 2.2 nM. For the same molecule, the “Mode of Inhibition, pol α, DNA template-primer” value (calf pol α; Lineweaver-Burk plots) was “Non-competitive for DNA template-primer”, the “Mode of Inhibition, pol α, dNTP” value (calf pol α; Lineweaver-Burk plots) was “Non-competitive for dNTP” and the “effect of 0.05% NP-40 on the inhibitory effect on pol α” value (calf pol α; PGG 10 and 100 nM, supplemental Table S1) was “not reversed”. The “effect of poly(rC) or BSA on the inhibitory effect on pol α” value (calf pol α; poly(rC) 50 μM, BSA 200 μg/ml) was “neither poly(rC) nor BSA influenced”, the IC50 (rat pol β; IC50, pol β, poly(dA)/oligo(dT)18 and dTTP, 0.05 unit enzyme) was 108 to 160 nM and the Ki (rat pol β; for the DNA template-primer) was 20.1 nM. For the same molecule, the Ki (rat pol β; for the dNTP substrate) was 23.8 nM, the “effect of 0.05% NP-40 on the inhibitory effect on pol β” value (rat pol β; PGG 100 nM and 200 nM, supplemental Table S1) was “not reversed” and the “Mode of Inhibition, pol β, DNA template-primer” value (rat pol β; double reciprocal plots) was “competitively; also recorded: Competitive for DNA template-primer”. For the same molecule, the “Mode of Inhibition, pol β, dNTP” value (rat pol β; double reciprocal plots) was “competitively; also recorded: Competitive for dNTP”, the “effect of poly(rC) or BSA on the inhibitory effect on pol β” value (rat pol β; poly(rC) 50 μM, BSA 200 μg/ml) was “neither poly(rC) nor BSA influenced” and the “apparent Vmax of pol β, DNA template-primer” value (rat pol β; [2]) was 111 pmol/h. For the same molecule, the “apparent Vmax of pol β, dNTP substrate” value (rat pol β; [2]) was 62.5 pmol/h, the IC50 (mouse pol ι) was 30 to 45 nM and the “effect on pol ι activity” value (mouse pol ι; 100 and 1,000 nM PGG, Fig. 1C) was “significantly inhibit”. For the same molecule, the IC50 (Neutral endopeptidase) was 12.5 µM.
